Measured values reported in ChEMBL document CHEMBL1687740, “Cellular accumulation and pharmacodynamic evaluation of the intracellular activity of CEM-101, a novel fluoroketolide, against Staphylococcus aureus, Listeria monocytogenes, and Legionella pneumophila in human THP-1 macrophages” (Antimicrob Agents Chemother, 2009).
Values after ≈ are worked out from the molar mass of the structure shown. Active and inactive are the calls of the source. The calls are words filed in the database; no cut-off is given here.

Key:
Staphylococcus aureus [1] = test: Antibacterial activity against methicillin-sensitive Staphylococcus aureus ATCC 25923 assessed as decrease of CFU at 0.7 mg/liter; format: functional, organism-based
Procedure, shortened: (§1)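 Short-term 6-h time-kill in broth at pH 7.4 at fixed extracellular concentrations of 0.7 or 4 mg/liter; CFU followed over time; three independent experiments.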

Staphylococcus aureus [2] = test: Antibacterial activity against methicillin-sensitive Staphylococcus aureus ATCC 25923 infected in human THP1 cells assessed as decrease of CFU after 24 hrs; format: functional, organism-based; details: ATCC 25923, THP-1, 24 h
Procedure, shortened: (§2)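 THP-1 macrophages infected, non-phagocytosed bacteria removed, then exposed 24 h over a concentration range. Postphagocytosis inoculum (2.74 ± 0.55) × 10⁶ CFU/mg protein. Hill fit (slope 1). […] Cs = no change from inoculum, by graphical intrapolation. n = 3.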

Listeria monocytogenes [3] = test: Antibacterial activity against Listeria monocytogenes EGD after 24 hrs; format: functional
THP-1 [4] = test: Drug uptake in human THP1 cells after 2 hrs in presence of monensin; format: ADME, cell-based; details: thp-1, 2 h
Procedure, shortened: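 Accumulation at 37°C, 10 mg/liter drug, with monensin 50 μM for 2 h. Microbiological assay normalized to cell protein. n = 3.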

Staphylococcus aureus [5] = test: Antibacterial activity against methicillin-sensitive Staphylococcus aureus ATCC 25923 assessed as decrease of CFU after 24 hrs; format: functional, organism-based; details: ATCC 25923, 24 h
Procedure, shortened: (§3)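 24-h concentration-response in Mueller-Hinton broth; original inoculum (0.97 ± 0.24) × 10⁶ CFU/ml. Hill equation fit (slope factor 1). Emax = log10 CFU decrease from inoculum extrapolated to infinite concentration. Cs = concentration giving CFU equal to inoculum, by graphical intrapolation. Counts under five taken as below detection. n = 3.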

Staphylococcus aureus [6] = test: Antibacterial activity against methicillin-sensitive Staphylococcus aureus ATCC 25923 after 24 hrs; format: functional; details: ATCC 25923, 24 h
Staphylococcus aureus [7] = test: Antibacterial activity against methicillin-sensitive Staphylococcus aureus ATCC 25923 assessed as concentration required to no apparent bacterial growth after 24 hrs; format: functional; procedure, shortened: as §3
Staphylococcus aureus [8] = test: Antibacterial activity against methicillin-sensitive Staphylococcus aureus ATCC 25923 by time kill study; format: functional; procedure, shortened: as §1
THP-1 [9] = test: Drug uptake in human THP1 cells at acidic pH after 30 mins; format: ADME, cell-based; details: thp-1, 0.5 h
Procedure, shortened: (§4)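 30-min accumulation at 37°C, 10 mg/liter extracellular, in culture medium at varied pH. Microbiological drug assay normalized to cell protein, converted at 5 μl/mg protein. n = 3.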

THP-1 [10] = test: Drug uptake in human THP1 cells at pH 6 to 7 after 30 mins; format: ADME, cell-based; details: thp-1, pH 6, 0.5 h; procedure, shortened: as §4
Legionella pneumophila [11] = test: Antibacterial activity against Legionella pneumophila ATCC 33153 at pH 6.5 to 7.4 after 48 hrs; format: functional; details: ATCC 33153, 48 h
Staphylococcus aureus [12] = test: Antibacterial activity against methicillin-sensitive Staphylococcus aureus ATCC 25923 infected in human THP1 cells assessed as decrease of intracellular CFU at 0.7 mg/liter; format: functional, organism-based; details: THP-1
Procedure, shortened: (§5)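 Phagocytosed bacteria in THP-1 macrophages exposed to a fixed extracellular concentration of 0.7 or 4 mg/liter; intracellular CFU followed over 6 h; three independent experiments.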

Legionella pneumophila [13] = test: Antibacterial activity against Legionella pneumophila infected in human THP1 cells assessed as concentration required to no apparent bacterial growth after 48 hrs
Staphylococcus aureus [14] = test: Antibacterial activity against methicillin-sensitive Staphylococcus aureus ATCC 25923 infected in human THP1 cells assessed as decrease of CFU after 24 hrs relative to initial inoculum; format: functional, THP-1; procedure, shortened: as §2
Listeria monocytogenes [15] = test: Antibacterial activity against […] Listeria monocytogenes EGD assessed as concentration required to no apparent bacterial growth after 24 hrs; format: functional, EGD-e
THP-1 [16] = test: Drug uptake in human THP1 cells after 24 hrs relative to extracellular concentration; format: ADME, cell-based; details: thp-1, 24 h
Procedure, shortened: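 THP-1 cells incubated at 37°C with drug at 10 mg/liter extracellular, accumulation followed up to 24 h. Cell-associated drug assayed microbiologically with S. aureus ATCC 25923, normalized to cell protein (Folin-Ciocalteu/biuret) and converted at 5 μl/mg protein to the cellular/extracellular concentration ratio. n = 3.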

THP-1 [17] = test: Drug uptake in human THP1 cells after 24 hrs in presence of verapamil; format: ADME, cell-based; details: thp-1, 24 h
Procedure, shortened: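 Accumulation at 37°C, 10 mg/liter drug, with verapamil 150 μM for 24 h. Microbiological assay normalized to cell protein. n = 3.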

Staphylococcus aureus [18] = test: Antibacterial activity against methicillin-sensitive Staphylococcus aureus ATCC 25923 infected in human THP1 cells assessed as concentration required to no apparent bacterial growth after 24 hrs; format: functional, THP-1; procedure, shortened: as §2
Listeria monocytogenes [19] = test: Antibacterial activity against Listeria monocytogenes EGD at pH 5.5 to 7.4 after 24 hrs; format: functional; details: EGD-e
Staphylococcus aureus [20] = test: Antibacterial activity against methicillin-sensitive Staphylococcus aureus ATCC 25923 assessed as decrease of CFU after 24 hrs relative to initial inoculum; format: functional; procedure, shortened: as §3
Legionella pneumophila [21] = test: Antibacterial activity against Legionella pneumophila ATCC 33153 after 48 hrs; format: functional; details: ATCC 33153, 48 h
Procedure, shortened: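 L. pneumophila MIC determined in α-ketoglutarate-buffered yeast extract broth, read after 48 h incubation.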

THP-1 [22] = test: Drug uptake in human THP1 cells after 24 hrs in presence of gemfibrozil; format: ADME, cell-based; details: thp-1, 24 h
Procedure, shortened: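 Accumulation at 37°C, 10 mg/liter drug, with gemfibrozil 250 μM for 24 h. Microbiological assay normalized to cell protein. n = 3.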

Staphylococcus aureus [23] = test: Antibacterial activity against methicillin-sensitive Staphylococcus aureus ATCC 25923 at pH 5.5 to 7.4 after 24 hrs; format: functional
Legionella pneumophila [24] = test: Antibacterial activity against Legionella pneumophila infected in human THP1 cells assessed as decrease of CFU after 48 hrs relative to initial inoculum
Staphylococcus aureus [25] = test: Antibacterial activity against methicillin-sensitive Staphylococcus aureus ATCC 25923 infected in human THP1 cells assessed as decrease of intracellular CFU at 4 mg/liter; format: functional, THP-1; procedure, shortened: as §5
Listeria monocytogenes [26] = test: Antibacterial activity against […] Listeria monocytogenes EGD assessed as decrease of CFU after 24 hrs; format: functional, organism-based; details: EGD-e
Listeria monocytogenes [27] = test: Antibacterial activity against […] Listeria monocytogenes EGD assessed as decrease of CFU after 24 hrs relative to initial inoculum; format: functional, EGD-e
Legionella pneumophila [28] = test: Antibacterial activity against Legionella pneumophila infected in human THP1 cells assessed as decrease of CFU after 48 hrs; details: THP-1, 48 h
Staphylococcus aureus [29] = test: Antibacterial activity against methicillin-sensitive Staphylococcus aureus ATCC 25923 assessed as decrease of CFU at 4 mg/liter; format: functional, organism-based; procedure, shortened: as §1

Row | SMILES | EC50 (Staphylococcus aureus [2]) | MIC (Listeria monocytogenes [3]) | Drug uptake (THP-1 [4]) | EC50 (Staphylococcus aureus [5]) | MIC (Staphylococcus aureus [6]) | Activity (Staphylococcus aureus [7]) | Drug uptake (THP-1 [9]) | Drug uptake (THP-1 [10]) | MIC (Legionella pneumophila [11]) | Activity (Legionella pneumophila [13]) | log10cfu (Staphylococcus aureus [14]) | Activity (Listeria monocytogenes [15]) | Drug uptake (THP-1 [17]) | Activity (Staphylococcus aureus [18]) | MIC (Listeria monocytogenes [19]) | log10cfu (Staphylococcus aureus [20]) | MIC (Legionella pneumophila [21]) | Drug uptake (THP-1 [22]) | log10cfu (Legionella pneumophila [24]) | MIC (Staphylococcus aureus [23]) | other results
1 | CC[C@H]1OC(=O)[C@@](C)(F)C(=O)[C@H](C)[C@@H](O[C@@H]2O[C@H](C)C[C@H](N(C)C)[C@H]2O)[C@](C)(OC)C[C@@H](C)C(=O)[C@H](C)[C@H]2N(CCCCn3cc(-c4cccc(N)c4)nn3)C(=O)O[C@]12C [SOLITHROMYCIN] | 0.0068 µg/mL (≈ 0.00805 µM) | 0.004 µg/mL (≈ 0.00473 µM) | Not Active | 0.03 µg/mL (≈ 0.0355 µM) | 0.06 µg/mL (≈ 0.071 µM) | 0.06 mg/L | Not Active | Active | 0.005 µg/mL (≈ 0.00592 µM) | 0.018 mg/L | -0.86 | 0.11 mg/L | Active | 0.022 mg/L | 0.0039 µg/mL (≈ 0.00462 µM) | -1.37 | 0.004 µg/mL (≈ 0.00473 µM) | Active | -1.03 | – | Activity (Staphylococcus aureus [1]): Active; Time (Staphylococcus aureus [8]): 6 h; Activity (Staphylococcus aureus [12]): Active; fold change (FC) (THP-1 [16]): 350; MIC (Staphylococcus aureus [23]; ATCC 25923, 24 h): 0.06 µg/mL (≈ 0.071 µM); log10cfu (Staphylococcus aureus [25]): 1.5; EC50 (Listeria monocytogenes [26]): 0.02 µg/mL (≈ 0.0237 µM); log10cfu (Listeria monocytogenes [27]): -0.66; EC50 (Legionella pneumophila [28]): 0.052 µg/mL (≈ 0.0615 µM)
2 | CC[C@H]1OC(=O)[C@H](C)[C@@H](O[C@H]2C[C@@](C)(OC)[C@@H](O)[C@H](C)O2)[C@H](C)[C@@H](O[C@@H]2O[C@H](C)C[C@H](N(C)C)[C@H]2O)[C@](C)(O)C[C@@H](C)CN(C)[C@H](C)[C@@H](O)[C@]1(C)O [AZITHROMYCIN] | 0.024 µg/mL (≈ 0.032 µM) | 1 µg/mL (≈ 1.34 µM) | Not Active | 0.12 µg/mL (≈ 0.16 µM) | 0.5 µg/mL (≈ 0.668 µM) | 0.29 mg/L | Not Active | Active | 0.01 µg/mL (≈ 0.0134 µM) | 2.9 mg/L | -0.29 | 11.6 mg/L | Active | 0.63 mg/L | inactive | -1 | 0.016 µg/mL (≈ 0.0214 µM) | Active | -0.83 | inactive | Activity (Staphylococcus aureus [25]; THP-1): inactive; EC50 (Listeria monocytogenes [26]): 2.66 µg/mL (≈ 3.55 µM); log10cfu (Listeria monocytogenes [27]): -0.81; Activity (Staphylococcus aureus [29]): Active; EC50 (Legionella pneumophila [28]): 2.86 µg/mL (≈ 3.82 µM)
3 | CC[C@H]1OC(=O)[C@H](C)[C@@H](O[C@H]2C[C@@](C)(OC)[C@@H](O)[C@H](C)O2)[C@H](C)[C@@H](O[C@@H]2O[C@H](C)C[C@H](N(C)C)[C@H]2O)[C@](C)(OC)C[C@@H](C)C(=O)[C@H](C)[C@@H](O)[C@]1(C)O [CLARITHROMYCIN] | 0.046 µg/mL (≈ 0.0615 µM) | – | – | 0.8 µg/mL (≈ 1.07 µM) | – | 1.32 mg/L | – | – | – | – | -0.18 | – | Active | 0.84 mg/L | inactive | -1.41 | – | Active | – | inactive | –
4 | CC[C@H]1OC(=O)[C@H](C)C(=O)[C@H](C)[C@@H](O[C@@H]2O[C@H](C)C[C@H](N(C)C)[C@H]2O)[C@](C)(OC)C[C@@H](C)C(=O)[C@H](C)[C@H]2N(CCCCn3cnc(-c4cccnc4)c3)C(=O)O[C@]12C [TELITHROMYCIN] | 0.11 µg/mL (≈ 0.135 µM) | – | – | 1.78 µg/mL (≈ 2.19 µM) | – | 3.4 mg/L | – | – | – | – | 0.04 | – | Active | >50 mg/L | inactive | -1.23 | – | Active | – | inactive | –
